Data set [1] has as its system Mus musculus. The experiment in a line: In vivo inhibition of SCoR2 in C57BL/6J mouse assessed as reduction in SNO-CoA metabolic activity in spleen at 120 mg/kg body weight, ip administered as single dose into abdomen measured after 18 hrs. The data set is classed as functional, organism-based. An outline of the steps: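 Single i.p. injection into the mouse abdomen, DMSO vehicle; organs collected 18 h later. Tissues homogenized in 50 mM phosphate pH 7.0, 150 mM NaCl, EDTA/DTPA, then clarified; lysate started reactions with 200 μM SNO-CoA and 100 μM NADPH, 2 min, NADPH loss monitored, in triplicate. Compared with vehicle and SCoR2−/− kidneys.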

Data set [2] can be described thus: In vivo inhibition of SCoR2 in ischemia/reperfusion induced acute kidney injury mouse model assessed as reduction in SNO-CoA metabolic activity in kidneys at 120 mg/kg, ip pretreated for 18 hrs followed by kidney injury surgery and measured after 24 hrs relative to control. It counts as functional. As to conditions: time 42 hrs. An outline of the steps: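 Male mice (9–11 weeks, 25–28 g) dosed i.p. 18 h before renal ischemia–reperfusion surgery under isoflurane; kidneys taken 24 h after reperfusion. Kidney lysate SNO-CoA reductase activity measured with 200 μM SNO-CoA, 100 μM NADPH, 2 min, triplicate assays; DMSO-treated controls.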

For data set [3], the system named is Mus musculus. Nature of the data set: Protection against ischemia/reperfusion induced acute kidney injury in mouse assessed as reduction in sloughed debris in the tubular lumen at 120 mg/kg, ip pretreated for 18 hrs followed by kidney injury surgery and measured after 24 hrs by H and E staining based analysis. The data set is classed as functional, organism-based. The note with it: time 42.0 hrs. An outline of the steps: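 Mice dosed i.p. 120 mg/kg 18 h before I/R surgery, kidneys harvested 24 h later, H&E-stained. Tubular lysis, brush-border loss and luminal debris scored 0–2 over more than five fields per animal; n=5 mice per group, vehicle controls.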

Data set [4] relates to Mus musculus. Nature of the data set: Protection against ischemia/reperfusion induced acute kidney injury in mouse assessed as increase in SNO-PKM2 level in kidney at 120 mg/kg, ip pretreated for 18 hrs followed by kidney injury surgery and measured after 24 hrs by Western blot analysis. The data set is classed as functional, organism-based. As to conditions: time 42.0 hrs. The gist of the method: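 Kidneys from sham or I/R mice (120 mg/kg i.p. or DMSO) homogenized in HEN buffer with MMTS, then SDS/MMTS blocking at 50°C for 20 min and acetone-precipitated. 2 mg lysate captured on thiopropyl-Sepharose with 50 mM ascorbate, 4 h in the dark; no-ascorbate controls. PKM2 detected by western blot and normalized to input PKM2, n=3.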
In general terms: In western blotting, separated proteins are transferred to a membrane and probed.

Data set [5] addresses T1, Aldo-keto reductase family 1 member A1 (Homo sapiens) (UniProt P14550).
T1 sequence (whole entry): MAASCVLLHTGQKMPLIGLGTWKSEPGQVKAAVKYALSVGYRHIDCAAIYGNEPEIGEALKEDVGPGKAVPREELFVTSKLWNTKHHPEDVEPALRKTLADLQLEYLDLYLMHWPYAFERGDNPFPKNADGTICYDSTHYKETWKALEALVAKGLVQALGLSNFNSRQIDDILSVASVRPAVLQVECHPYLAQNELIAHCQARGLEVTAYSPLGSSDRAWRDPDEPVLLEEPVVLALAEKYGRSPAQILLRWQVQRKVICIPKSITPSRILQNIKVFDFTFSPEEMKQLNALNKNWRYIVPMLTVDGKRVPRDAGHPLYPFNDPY
The experiment in a line: Binding affinity to C-terminal 6His-tagged human recombinant SCoR2 AKR1A1 expressed in Escherichia coli BL21-CodonPlus competent cells assessed as thermal stability by measuring melting temperature at +/- 250 uM preincubated for 15 mins with NADP+ followed by compound addition and measured after 30 mins by SYPRO orange dye based DSF analysis (reference value: 51.4 degreeC). The gist of the method: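 5 μM protein with or without 250 μM NADPH or NADP⁺ and 250 μM inhibitor; cofactor preincubated 15 min, then inhibitor 30 min at room temperature. 10X SYPRO Orange added; temperature ramped 25–70°C in 0.3°C steps. DMSO-matched controls (1%); duplicates.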
(In general: In DSF a fluorescence change marks the thermal transition of the protein.)

Data set [6] can be described thus: Renal toxicity in mouse assessed as effect on anatomy of cortex at 120 mg/kg, ip treated for 18 hrs under basal conditions by H and E staining based analysis. The data set is classed as organism-based. As to conditions: in vivo. An outline of the steps: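 Sham-operated mice given 120 mg/kg i.p. or vehicle; kidney cortex and medulla examined by H&E staining.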

For another data set, the species on record is Homo sapiens. The experiment in a line: Selectivity index, ratio of IC50 for inhibition of human recombinant AKR1B1 expressed in Escherichia coli BL21-CodonPlus competent cells to IC50 for inhibition of human recombinant SCoR2 expressed in Escherichia coli BL21-CodonPlus competent cells. The gist of the method:
(§1)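 Purified enzyme at 200 nM (SCoR2 with 100 μM SNO-CoA; AKR1B1 with 100 μM methylglyoxylate) in 50 mM phosphate pH 7.0 with serial inhibitor dilutions; started with 100 μM NADPH, 2 min. Rate from 340 nm decrease, normalized to 20 nM protein activity; IC50 fitted, n=3. Selectivity taken as AKR1B1/SCoR2 IC50 ratio.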

In data set [7] the target is Aldo-keto reductase family 1 member B1 (Homo sapiens, UniProt P15121). The experiment in a line: Inhibition of C-terminal 6His-tagged human recombinant AKR1B1 expressed in Escherichia coli BL21-CodonPlus competent cells using methyl glyoxylate as substrate incubated for 2 mins in presence of NADPH. The gist of the method: as §1

Calls of active or inactive are those of the source. The calls are words filed in the database; no cut-off is given here.

One may read the inhibition in vivo as the relative decrease from the control value, in per cent. Usually Tm stands for the temperature at the midpoint of the melting transition. For orientation: IC50 means the concentration that gives 50% inhibition. `O=C1NC(=O)C2(N1)c1ccccc1-c1ccc(C3CC3)cc12` (stereo not drawn): in the data set on Mus musculus [1], the inhibition entry was “Active”. In data set [2], the inhibition in vivo at 120 mg/kg is 80%. The result in the data set on Mus musculus [3] and in the data set with Mus musculus [4] was Active. For the same compound, the Tm in data set [5] was found to be 54.4 °C. Also, the Activity entry in data set [6] was “Non-Toxic”. The Ratio IC50 in the data set filed under Homo sapiens amounted to 9.7. The half-maximal inhibitory concentration (IC50) in data set [7] came to 903 nM.

Values taken from ChEMBL document CHEMBL5338743, “Identification of a Selective SCoR2 Inhibitor That Protects Against Acute Kidney Injury” (J Med Chem, 2023).
